Experimental data from PMC4844355 (Cellular and Molecular Gastroenterology and Hepatology, 2016).
Converted amounts (≈) assume the structure as drawn. “Also recorded” adds a separate entry of the source.

Assays:
[1] = tested on: loperamide-induced mouse model of constipation; assay: Loperamide-induced constipation model in wild-type mice; format: in vivo; conditions: for Normalization of stool output as percent of the maximal CFTRact-J027 response: 0.5 mg/kg oral; for Stool weight, pellet number and water content (3 hours): 10 mg/kg intraperitoneal, loperamide-treated wild-type mice
How it was run: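 Female CD1 mice (8–10 wk) given loperamide 0.3 mg/kg IP. Test compound (0.1–10 mg/kg) or vehicle given IP at the same time, or orally 1 h before. Mice then housed singly in metabolic cages and stool collected for 3 h: total weight, pellet number, and water content after drying at 80°C for 24 h. Mean ± SEM; 6 mice per group, dose-response 4–6 per group.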

[2] = tested on: constipation-predominant irritable bowel syndrome patients; conditions: cited from earlier work
[3] = tested on: FRT cells; assay: In vitro cytotoxicity by Alamar Blue assay; format: cell-based, rat
How it was run: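 FRT cells exposed to 25 μmol/L test compound for 8 and 24 h, with viability read by Alamar Blue. Mean ± SEM, n = 3 cultures.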

[4] = tested on: cystic fibrosis mice (ΔF508 homozygous); format: in vivo, mouse; conditions: loperamide model; cystic fibrosis mice lacking functional CFTR
How it was run: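 ΔF508-homozygous cystic fibrosis mice run in the same loperamide protocol as wild-type mice (0.3 mg/kg IP, test compound or vehicle). Stool collected for 3 h in metabolic cages; weight, pellet number, and water content measured after drying at 80°C for 24 h. 3–6 mice per group.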

[5] = tested on: isolated mouse ileum and colon strips; assay: Ex vivo contractility of isolated intestinal strips; conditions: added alone or in the presence of 10 μmol/L loperamide
[6] = 7-day oral toxicity study in mice; format: in vivo, mouse
How it was run: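 Mice received 10 mg/kg test compound or vehicle orally once daily for 7 days. One hour after the last dose, loperamide 0.3 mg/kg IP was given and stool was collected for 3 h. At 4 h after the last dose: complete blood count, serum chemistry, body weight and lung wet/dry weight ratio. Mean ± SEM, 5 mice per group.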

[7] = target: human wild-type CFTR (Homo sapiens, UniProt P13569); assay: Short-circuit current in FRT cells expressing wild-type human CFTR; format: cell-based
How it was run: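 FRT cells stably expressing wild-type human CFTR grown on porous filters. Basolateral membrane permeabilized with 250 μg/mL amphotericin B. Apical side given a Cl⁻ gradient (65 mmol/L NaCl replaced by Na gluconate, 2 mmol/L CaCl2) against HEPES-buffered basolateral saline, pH 7.3, 37°C. Forskolin, test compound, then CFTRinh-172 (10 μmol/L) added. Concentration dependence: mean ± SEM, n = 3 cultures.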

[8] = tested on: closed midjejunal loops in wild-type mice; assay: Intestinal fluid secretion in closed midjejunal loops, wild-type mice; format: in vivo, mouse; conditions: 100 μg per loop, 90 minutes
How it was run: (§1)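 Mice fasted 24 h with 5% dextrose water only, then anaesthetised with isoflurane and kept at 36–38°C. Closed midjejunal loops (2–3 cm) tied off by sutures and injected with 100 μL vehicle or 100 μg test compound in vehicle. Incision closed and mice recovered. Loops removed at 90 min; loop weight/length taken as fluid secretion. 4 loops per group.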

[9] = tested on: loperamide-treated mice; assay: Efficacy in loperamide model after 7-day chronic oral administration; format: in vivo, mouse; conditions: 10 mg/kg orally for 7 days, loperamide 1 hour after final dose
[10] = tested on: cAMP; assay: GloSensor luminescence cAMP assay in FRT null cells; format: cell-based, rat; conditions: 5 μmol/L, 10 minutes
How it was run: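 FRT null cells stably transfected with a GloSensor cAMP plasmid, grown to confluence and washed 3× in PBS. Incubated 10 min with 5 μmol/L test compound, without or with forskolin (100 nmol/L). cAMP read by luminescence. Positive controls: forskolin 100 nmol/L and 20 μmol/L, forskolin plus IBMX 100 μmol/L. Mean ± SEM, n = 4–8.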

[11] = tested on: cystic fibrosis mice; assay: Whole-gut transit time in cystic fibrosis mice; format: in vivo, mouse; conditions: 10 mg/kg IP
How it was run: (§2)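 Marker (200 μL; 5% Evans Blue, 5% gum Arabic) given by oral gavage at zero time. At the same time, loperamide (0.3 mg/kg) and test compound (10 mg/kg) or vehicle given IP, to wild-type or cystic fibrosis mice. Whole-gut transit time taken as the time the marker appears in stool.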

[12] = tested on: closed midjejunal loops in cystic fibrosis mice; assay: Intestinal fluid secretion in closed midjejunal loops, cystic fibrosis mice; format: in vivo, mouse; conditions: 100 μg per loop, 90 minutes
How it was run: as §1

[13] = Solubility limit; format: physicochemical
[14] = tested on: closed midjejunal loops of cystic fibrosis mice; assay: Intestinal fluid absorption in closed midjejunal loops, cystic fibrosis mice; format: in vivo, mouse; conditions: 100 μg per loop, 30 minutes
[15] = In vitro metabolic stability in mouse liver microsomes; format: in vitro ADME
How it was run: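 Test compound (5 μmol/L) incubated at 37°C for set times with mouse liver microsomes (1 mg protein/mL) in 100 mmol/L potassium phosphate with 1 mmol/L NADPH. Reaction chilled on ice and extracted with ice-cold ethyl acetate, then centrifuged. Supernatant dried, residue taken up in acetonitrile:water 3:1, and parent measured by LC-MS.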

[16] = tested on: loperamide-treated wild-type mice; assay: Whole-gut transit time in loperamide-treated wild-type mice; format: in vivo, mouse; conditions: 10 mg/kg IP with loperamide at zero time
How it was run: as §2

[17] = target: ΔF508-CFTR (Homo sapiens, UniProt P13569, DEL508-508); assay: Short-circuit current in FRT cells expressing ΔF508-CFTR; format: cell-based; conditions: FRT cells expressing ΔF508-CFTR after overnight incubation with corrector VX-809
How it was run: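 Short-circuit current in FRT cells expressing ΔF508-CFTR, pre-corrected with 3 μmol/L VX-809 at 37°C for 24 h. Responses recorded to added forskolin, test compound and VX-770, with CFTRinh-172 (10 μmol/L) where indicated. Traces representative of 3 experiments.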

[18] = Pharmacokinetics in mice after bolus IP or oral administration; format: in vivo, mouse
How it was run: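 Female CD1 mice dosed once with 10 mg/kg test compound in saline containing 5% DMSO and 10% Kolliphor HS 15, IP or orally. Blood taken by orbital puncture at 15, 30, 60, 150, 240 and 360 min, and plasma separated by centrifugation. Levels measured by LC-MS against calibration standards spiked into untreated mouse plasma. Mean ± SEM, 3 mice per group.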

[19] = tested on: chronic constipation patients; conditions: placebo 0.9; cited from earlier work
[20] = 10 mg/kg orally once a day for 7 days
[21] = 10 mg/kg orally once per day for 7 days, mean ± SEM, 5 mice

Q: Which results are given for `CCCCC(F)(F)[C@@]1(O)CC[C@H]2[C@@H](CC(=O)[C@@H]2CCCCCCC(=O)O)O1` [lubiprostone, reference compound]?
A: Normalization of stool output as percent of the maximal CFTRact-J027 response ([1]; loperamide-treated mice): 50%; Overall response rate [2]: approximately 13%

Q: Which “Non-cytotoxic concentration relative to EC50 for CFTR activation” value ([3]; 25 μmol/L versus EC50) does the source give for `Nc1ccc([N+](=O)[O-])cc1-c1nc2ccccc2n(Cc2ccccc2)c1=O` [CFTRact-J027, 3-(2-amino-5-nitrophenyl)-1-benzylquinoxalin-2(1H)-one] here?
A: Its value is “more than 100 fold”.

Q: What about the “Cytotoxicity (Alamar Blue)” value ([3]; 25 μmol/L, FRT cells, 8 and 24 hours) of the same compound?
A: Its value is “did not show cytotoxicity”.

Q: What about the “Stool weight, pellet number and water content (3 hours)” value [1] of the same compound?
A: Its value is “normalized each of the stool parameters”.

Q: What about the “Stool output and water content, oral administration” value ([1]; 10 mg/kg oral 1 hour before loperamide, loperamide-treated mice) of the same compound?
A: The value was “effective in normalizing stool output and water content”.

Q: What about the “Stool output and water content in control mice, oral administration” value ([1]; 10 mg/kg oral, control mice) of the same compound?
A: Its value is “no effect”.

Q: And the “Stool output or water content in control mice” value ([1]; intraperitoneal, control (non-loperamide-treated) mice)?
A: Its value is “did not affect stool output or water content”.

Q: And the “50% effective dose, IP administration” value ([1]; loperamide model, intraperitoneal)?
A: The value was 2 mg/kg.

Q: And the “Stool output and water content in cystic fibrosis mice” value [4]?
A: Its value is “without effect”.

Q: And the Intestinal contraction [5]?
A: The Intestinal contraction was “no effect”.

Q: And the Body weight [6, 20]?
A: The Body weight was “did not change body weight”.

Q: What about the “Lung water content (lung wet/dry weight ratio)” value [6, 20] of the same compound?
A: The value was “normal lung water content”.

Q: And the “Major serum chemistry and blood parameters” value [6, 20]?
A: The value was “did not affect the major serum chemistry and blood parameters”.

Q: And the ALP level [6, 21]?
A: The ALP level was 53 ± 2.5 U/L.

Q: And the ALT level [6, 21]?
A: Its ALT level is 44 ± 6 U/L.

Q: What about the AST level [6, 21] of the same compound?
A: The AST level was 105 ± 11 U/L.

Q: What about the Albumin level [6, 21] of the same compound?
A: Its Albumin level is 2.9 ± 0.03 g/dL.

Q: What about the BUN level [6, 21] of the same compound?
A: Its BUN level is 18.4 ± 1.2 mg/dL.

Q: And the Bicarbonate level [6, 21]?
A: The Bicarbonate level was 16 ± 1.7 mmol/L.

Q: What about the CK level [6, 21] of the same compound?
A: The CK level was 312 ± 62 U/L.

Q: And the Calcium level [6, 21]?
A: The Calcium level was 8.5 ± 0.04 mg/dL.

Q: What about the Chloride level [6, 21] of the same compound?
A: The Chloride level was 115 ± 1 mmol/L.

Q: What about the Cholesterol level [6, 21] of the same compound?
A: Its Cholesterol level is 121 ± 6 mg/dL.

Q: What about the Creatinine level [6, 21] of the same compound?
A: Its Creatinine level is 0.2 ± 0 mg/dL.

Q: What about the Globulin level [6, 21] of the same compound?
A: The Globulin level was 2.2 ± 0.1 g/dL.

Q: What about the Glucose level [6, 21] of the same compound?
A: The Glucose level was 164 ± 6 mg/dL.

Q: And the Hemoglobin level [6, 21]?
A: Its Hemoglobin level is 12.8 ± 0.3 g/dL.

Q: And the Leukocyte level [6, 21]?
A: Its Leukocyte level is 1.9 ± 0.5 10^3/μL.

Q: And the Phosphorus level [6, 21]?
A: Its Phosphorus level is 6.8 ± 0.3 mg/dL.

Q: What about the Potassium level [6, 21] of the same compound?
A: The Potassium level was 4.4 ± 0.1 mmol/L.

Q: What about the Sodium level [6, 21] of the same compound?
A: Its Sodium level is 151 ± 0.7 mmol/L.

Q: What about the Thrombocyte level [6, 21] of the same compound?
A: Its Thrombocyte level is 900 ± 48 10^3/μL.

Q: And the Total bilirubin level [6, 21]?
A: Its Total bilirubin level is 0.1 ± 0 mg/dL.

Q: And the Total protein level [6, 21]?
A: Its Total protein level is 5.2 ± 0.1 g/dL.

Q: What about the “CFTR activation at 3 μmol/L” value ([7]; FRT cells expressing wild-type CFTR, 3 μmol/L) of the same compound?
A: The value was “nearly full activation”.

Q: And the “CFTR activation (short-circuit current)” value ([7]; FRT cells, wild-type CFTR, forskolin produced minimal further increase)?
A: Its value is “fully activated CFTR”.

Q: What about the “CFTR activation in the absence of forskolin” value ([7]; FRT cells, wild-type CFTR, no forskolin, data not shown) of the same compound?
A: Its value is “Little CFTR activation”.

Q: And the “Increase in loop weight/length ratio (fluid secretion)” value [8]?
A: Its value is 140%.

Q: And the “Stool output and water content after chronic administration” value [9]?
A: Its value is “remained effective in normalizing stool output and water content”.

Q: What about the “Cellular cAMP, compound added alone” value [10] of the same compound?
A: The value was “does not increase cellular cAMP”.

Q: And the “Cellular cAMP, compound added together with forskolin” value ([10]; with forskolin)?
A: Its value is “does not increase cAMP further”.

Q: What about the “Whole-gut transit time in cystic fibrosis mice” value [11] of the same compound?
A: The value was “no effect”.

Q: What about the “Loop fluid secretion in cystic fibrosis mice” value [12] of the same compound?
A: Its value is “without effect”.

Q: And the solubility [13]?
A: The solubility was roughly 25 µM (≈ 9.31 µg/mL).

Q: And the Intestinal fluid absorption [14]?
A: The Intestinal fluid absorption was “did not affect intestinal fluid absorption”.

Q: What about the “Original compound remaining at 60 minutes” value ([15]; mouse liver microsomes, 60 minutes) of the same compound?
A: The value was 7%.

Q: What about the half-life at 5 μmol/L ([15]; mouse, liver microsomes) of the same compound?
A: Its half-life at 5 μmol/L is roughly 21 min.

Q: And the Whole-gut transit time [16]?
A: Its Whole-gut transit time is “normalized”.

Q: And the “Potentiation of ΔF508-CFTR” value [17]?
A: Its value is “only a weak potentiator; also recorded: substantially less potent than ivacaftor”.

Q: And the half-life ([18]; female, CD1, mouse, serum, ip, 10 mg/kg)?
A: The half-life was roughly 16 min.

Q: What about the concentration at 30 minutes ([18]; female, CD1, mouse, serum, po, 10 mg/kg) of the same compound?
A: The concentration at 30 minutes was 180 nM.

Q: What about the “Serum concentration at 150 minutes after IP administration” value ([18]; mice, 10 mg/kg IP, 150 minutes) of the same compound?
A: The value was “undetectable”.

Q: And the “Blood levels after oral administration” value ([18]; mice, 10 mg/kg oral)?
A: The value was “less than 200 nmol/L”.

Q: What about the “Serum concentration at other time points after oral administration” value ([18]; mice, 10 mg/kg oral, time points other than 30 minutes) of the same compound?
A: Its value is “undetectable”.

Q: And the Oral bioavailability ([18]; mice, 10 mg/kg oral, 10 mg/kg)?
A: Its Oral bioavailability is “minimal bioavailability; also recorded: very low bioavailability”.

Q: For linaclotide [reference compound], which “Normalization of stool output as percent of the maximal CFTRact-J027 response” value ([1]; loperamide-treated mice) is on record?
A: Its value is 35%.

Q: What about the CSBM per week [19] of the same compound?
A: The CSBM per week was roughly 2.5.

Q: Which “Stool weight, pellet number and water content (3 hours)” value [1] does the source give for `Cn1c(=O)c(-c2cc([N+](=O)[O-])ccc2N)nc2ccccc21` [inactive chemical analog of CFTRact-J027, 3-(2-amino-5-nitrophenyl)-1-(methyl)-2(1H)-quinoxalinone] here?
A: Its value is “not effective”.
